Experimental data taken from ChEMBL document CHEMBL1795332, “Renin inhibitors for the treatment of hypertension: design and optimization of a novel series of pyridone-substituted piperidines” (Bioorg Med Chem Lett, 2011).
Blank lines part the entries; values can stand above or below the molecule they belong to.

How the values were obtained:
[1] = Oral bioavailability in Sprague-Dawley rat at 30 mg/kg; type: ADME, organism-based; settings: in vivo
Renin [2] = target: T1, Renin (Homo sapiens, UniProt P00797); test: Inhibition of human recombinant renin using Q-FRET substrate after 3 hrs by fluorescence assay
T1 sequence (P00797 whole entry): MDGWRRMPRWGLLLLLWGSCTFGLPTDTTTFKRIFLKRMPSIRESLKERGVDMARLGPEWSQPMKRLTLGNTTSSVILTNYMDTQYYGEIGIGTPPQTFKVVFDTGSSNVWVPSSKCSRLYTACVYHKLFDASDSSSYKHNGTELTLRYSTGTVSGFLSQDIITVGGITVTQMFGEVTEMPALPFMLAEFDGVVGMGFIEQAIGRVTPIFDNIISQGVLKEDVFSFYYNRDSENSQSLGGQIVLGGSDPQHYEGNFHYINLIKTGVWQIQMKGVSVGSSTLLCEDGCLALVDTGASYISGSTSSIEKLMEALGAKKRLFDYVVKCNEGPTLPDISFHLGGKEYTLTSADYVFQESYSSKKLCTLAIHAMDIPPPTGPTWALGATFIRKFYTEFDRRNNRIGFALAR

Renin [3] = target: T1, Renin; test: Inhibition of renin in human plasma using Q-FRET substrate pretreated for 10 mins before substrate addition measured after 1 hr
[4] = target: Voltage-gated inwardly rectifying potassium channel KCNH2 (Homo sapiens, UniProt Q12809); test: Inhibition of human ERG
Sequence of Voltage-gated inwardly rectifying potassium channel KCNH2 (Q12809 whole entry): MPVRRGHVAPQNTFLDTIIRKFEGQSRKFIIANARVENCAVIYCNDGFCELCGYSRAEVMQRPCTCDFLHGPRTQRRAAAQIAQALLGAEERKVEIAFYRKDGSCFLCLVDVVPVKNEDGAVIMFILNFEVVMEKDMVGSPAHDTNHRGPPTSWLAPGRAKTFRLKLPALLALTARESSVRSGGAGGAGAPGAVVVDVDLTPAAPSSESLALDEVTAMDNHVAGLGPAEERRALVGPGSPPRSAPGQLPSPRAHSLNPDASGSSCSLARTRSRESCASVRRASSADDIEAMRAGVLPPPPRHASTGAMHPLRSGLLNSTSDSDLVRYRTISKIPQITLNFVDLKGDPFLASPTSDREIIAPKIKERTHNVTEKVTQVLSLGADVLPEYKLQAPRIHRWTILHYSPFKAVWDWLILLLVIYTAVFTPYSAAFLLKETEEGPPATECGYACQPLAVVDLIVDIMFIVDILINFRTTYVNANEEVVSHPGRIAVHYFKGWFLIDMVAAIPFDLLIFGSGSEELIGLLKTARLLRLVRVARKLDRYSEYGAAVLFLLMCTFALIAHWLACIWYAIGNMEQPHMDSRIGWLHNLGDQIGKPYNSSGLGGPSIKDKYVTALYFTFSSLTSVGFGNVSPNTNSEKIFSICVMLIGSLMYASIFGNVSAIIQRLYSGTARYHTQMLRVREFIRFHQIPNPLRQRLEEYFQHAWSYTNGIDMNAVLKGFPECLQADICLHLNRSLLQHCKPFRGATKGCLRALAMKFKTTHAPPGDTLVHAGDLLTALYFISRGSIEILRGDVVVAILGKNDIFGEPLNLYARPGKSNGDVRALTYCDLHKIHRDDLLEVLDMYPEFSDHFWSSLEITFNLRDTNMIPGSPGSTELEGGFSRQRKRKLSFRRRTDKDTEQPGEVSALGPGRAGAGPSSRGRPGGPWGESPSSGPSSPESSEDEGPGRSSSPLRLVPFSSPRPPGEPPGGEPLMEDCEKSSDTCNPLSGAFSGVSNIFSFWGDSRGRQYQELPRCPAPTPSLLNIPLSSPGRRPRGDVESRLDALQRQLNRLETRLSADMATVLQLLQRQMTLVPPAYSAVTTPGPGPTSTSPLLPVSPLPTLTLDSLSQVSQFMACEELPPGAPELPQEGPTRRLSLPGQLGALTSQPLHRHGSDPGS

CYP3A4 [5] = target: T2, CYP3A4 (Homo sapiens, UniProt P08684); test: Reversible inhibition of CYP3A4 assessed as conversion of testosterone to 6-beta-hydroxytestosterone at 10 uM relative to control; type: ADME; settings: probe testosterone
T2 sequence (P08684 whole entry): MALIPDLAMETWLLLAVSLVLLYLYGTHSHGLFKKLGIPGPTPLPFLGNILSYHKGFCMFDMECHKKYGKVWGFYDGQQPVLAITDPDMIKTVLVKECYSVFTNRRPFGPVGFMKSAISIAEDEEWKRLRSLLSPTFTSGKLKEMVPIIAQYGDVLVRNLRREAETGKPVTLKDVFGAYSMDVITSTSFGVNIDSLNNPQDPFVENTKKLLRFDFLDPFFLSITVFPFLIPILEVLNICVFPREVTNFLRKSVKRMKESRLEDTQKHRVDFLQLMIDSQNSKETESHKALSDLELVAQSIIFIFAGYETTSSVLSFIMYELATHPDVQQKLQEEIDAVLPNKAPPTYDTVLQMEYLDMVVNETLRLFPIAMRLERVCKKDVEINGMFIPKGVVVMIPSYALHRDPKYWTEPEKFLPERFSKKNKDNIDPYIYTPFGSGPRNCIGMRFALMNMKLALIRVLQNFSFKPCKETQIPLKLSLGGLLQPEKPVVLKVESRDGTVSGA

CYP3A4 [6] = target: T2, CYP3A4; test: Time dependent inhibition of CYP3A4 assessed as conversion of testosterone to 6-beta-hydroxytestosterone at 10 uM relative to control; type: ADME; settings: probe testosterone
Procedure, shortened: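 Rate of CYP3A4 conversion of testosterone (250 μM) to 6-β-hydroxytestosterone measured before and after a 30 min incubation with compound at 10 μM (in DMSO). Difference expressed as % loss.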

[7] = target: Voltage-dependent L-type calcium channel subunit alpha-1C (Homo sapiens, UniProt Q13936); test: Inhibition of human Cav1.2
[8] = target: Sodium channel protein type 5 subunit alpha (Homo sapiens, UniProt Q14524); test: Inhibition of human Nav1.5
Sequence of Sodium channel protein type 5 subunit alpha (Q14524 whole entry): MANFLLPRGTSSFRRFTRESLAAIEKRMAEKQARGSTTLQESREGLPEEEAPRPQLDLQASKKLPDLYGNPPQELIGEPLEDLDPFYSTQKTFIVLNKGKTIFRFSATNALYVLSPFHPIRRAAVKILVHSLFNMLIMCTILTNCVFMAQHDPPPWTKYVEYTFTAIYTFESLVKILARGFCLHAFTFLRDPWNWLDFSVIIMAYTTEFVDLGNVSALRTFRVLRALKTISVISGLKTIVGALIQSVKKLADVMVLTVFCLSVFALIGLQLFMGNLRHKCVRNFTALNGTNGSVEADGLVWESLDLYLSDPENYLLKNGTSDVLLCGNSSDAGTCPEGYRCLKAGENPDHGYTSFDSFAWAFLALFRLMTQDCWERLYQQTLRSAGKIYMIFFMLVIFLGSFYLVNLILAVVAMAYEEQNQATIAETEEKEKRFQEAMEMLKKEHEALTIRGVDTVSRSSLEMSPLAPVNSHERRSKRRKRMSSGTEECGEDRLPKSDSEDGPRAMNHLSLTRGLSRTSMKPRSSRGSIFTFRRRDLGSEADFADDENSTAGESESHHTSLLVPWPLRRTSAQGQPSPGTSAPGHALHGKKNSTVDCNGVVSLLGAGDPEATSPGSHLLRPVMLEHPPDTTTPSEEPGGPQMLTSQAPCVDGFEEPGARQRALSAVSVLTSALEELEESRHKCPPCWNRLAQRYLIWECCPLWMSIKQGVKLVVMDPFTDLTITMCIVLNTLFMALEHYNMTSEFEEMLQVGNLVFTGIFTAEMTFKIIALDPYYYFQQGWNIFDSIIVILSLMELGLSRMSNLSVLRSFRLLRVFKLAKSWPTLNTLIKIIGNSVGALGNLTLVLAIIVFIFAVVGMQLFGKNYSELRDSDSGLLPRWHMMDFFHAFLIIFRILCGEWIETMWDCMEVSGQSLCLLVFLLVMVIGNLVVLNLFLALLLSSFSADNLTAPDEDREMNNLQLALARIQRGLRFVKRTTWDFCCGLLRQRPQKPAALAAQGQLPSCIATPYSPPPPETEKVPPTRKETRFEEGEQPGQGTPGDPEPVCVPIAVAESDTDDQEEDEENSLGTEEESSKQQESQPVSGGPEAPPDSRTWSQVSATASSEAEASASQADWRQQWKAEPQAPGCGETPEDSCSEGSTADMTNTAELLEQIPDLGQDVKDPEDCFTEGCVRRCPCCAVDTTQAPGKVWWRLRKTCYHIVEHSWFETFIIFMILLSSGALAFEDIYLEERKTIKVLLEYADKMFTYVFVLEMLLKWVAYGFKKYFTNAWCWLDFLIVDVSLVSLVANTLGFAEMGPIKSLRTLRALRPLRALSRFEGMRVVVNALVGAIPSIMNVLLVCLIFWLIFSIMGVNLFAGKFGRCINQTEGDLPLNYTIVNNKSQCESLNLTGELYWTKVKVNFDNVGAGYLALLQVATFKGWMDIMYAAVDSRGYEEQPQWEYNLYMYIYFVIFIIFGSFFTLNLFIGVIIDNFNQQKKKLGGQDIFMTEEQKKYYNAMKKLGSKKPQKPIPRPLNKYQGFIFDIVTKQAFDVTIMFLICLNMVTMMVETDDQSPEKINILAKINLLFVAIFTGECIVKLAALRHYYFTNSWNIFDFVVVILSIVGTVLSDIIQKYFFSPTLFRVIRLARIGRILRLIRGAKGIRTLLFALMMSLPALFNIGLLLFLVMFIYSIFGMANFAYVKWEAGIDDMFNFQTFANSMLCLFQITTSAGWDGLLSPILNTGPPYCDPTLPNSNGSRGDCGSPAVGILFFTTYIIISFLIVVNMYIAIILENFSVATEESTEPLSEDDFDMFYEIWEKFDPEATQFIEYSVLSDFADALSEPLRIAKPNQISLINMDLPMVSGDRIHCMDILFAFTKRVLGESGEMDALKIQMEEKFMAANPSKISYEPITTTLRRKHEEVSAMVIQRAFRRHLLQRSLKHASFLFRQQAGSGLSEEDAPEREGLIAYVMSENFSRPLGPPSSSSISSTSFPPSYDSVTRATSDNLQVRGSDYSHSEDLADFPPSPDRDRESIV

Canis familiaris [9] = test: Cardiotoxicity in anesthetized, vagotomized and ventilated Mongrel dog assessed as prolongation of QTc intervals at 10 mg/kg, iv after 1.5 hrs relative to baseline; type: toxicity, organism-based, Canis lupus familiaris; set-up: dose 10 mg/kg, route intravenous; settings: in vivo
Procedure, shortened: (§1)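 Anesthetized, vagotomized, ventilated mongrel dogs received an iv infusion of 10 mpk over 1.5 h. QTc, PR and QRS intervals were recorded as percentage change from baseline, and plasma concentration (µM) was measured.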

Canis familiaris [10] = test: Cardiotoxicity in anesthetized, vagotomized and ventilated Mongrel dog assessed as prolongation of PR intervals at 10 mg/kg, iv after 1.5 hrs relative to baseline; type: toxicity, organism-based, Canis lupus familiaris; set-up: dose 10 mg/kg, route intravenous; settings: in vivo; procedure, shortened: as §1
Canis familiaris [11] = test: Cardiotoxicity in anesthetized, vagotomized and ventilated Mongrel dog assessed as prolongation of QRS intervals at 10 mg/kg, iv after 1.5 hrs relative to baseline; type: toxicity, organism-based, Canis lupus familiaris; set-up: dose 10 mg/kg, route intravenous; settings: in vivo; procedure, shortened: as §1
[12] = Plasma concentration in anesthetized, vagotomized and ventilated Mongrel dog at 10 mg/kg, iv after 1.5 hrs; type: ADME, organism-based, Canis lupus familiaris; set-up: dose 10 mg/kg, route intravenous; procedure, shortened: as §1
Rattus norvegicus [13] = test: Cardiotoxicity in cardiac electrophysiology rat model assessed as prolongation of PR intervals at 10 mg/kg, iv after 0.5 hrs relative to baseline; type: toxicity, organism-based, Heart; set-up: dose 10 mg/kg, route intravenous; settings: in vivo
Procedure, shortened: (§2)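 Rat electrophysiology model dosed at 10 mpk over 0.5 h. PR and QRS prolongation expressed as percentage change from baseline; plasma concentration (µM) recorded.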

Rattus norvegicus [14] = test: Cardiotoxicity in cardiac electrophysiology rat model assessed as prolongation of QRS intervals at 10 mg/kg, iv after 0.5 hrs relative to baseline; type: toxicity, organism-based, Heart; set-up: dose 10 mg/kg, route intravenous; settings: in vivo; procedure, shortened: as §2
[15] = Plasma concentration in cardiac electrophysiology rat model at 10 mg/kg, iv after 0.5 hrs; type: ADME, organism-based; set-up: dose 10 mg/kg, route intravenous; procedure, shortened: as §2
[16] = Oral bioavailability in Sprague-Dawley rat at 3 mg/kg; type: ADME, organism-based; settings: in vivo
[17] = Oral bioavailability in Sprague-Dawley rat at 20 mg/kg; type: ADME, organism-based; settings: in vivo
[18] = AUC in Sprague-Dawley rat at 20 mg/kg, po; type: ADME, organism-based; set-up: dose 20 mg/kg, route oral; settings: plasma
[19] = Oral bioavailability in Beagle dog at 3 mg/kg; type: ADME, organism-based, Canis lupus familiaris; settings: in vivo
[20] = AUC in Beagle dog at 3 mg/kg, po; type: ADME, organism-based, Canis lupus familiaris; set-up: dose 3 mg/kg, route oral; settings: plasma
[21] = Clearance in Beagle dog at 3 mg/kg, po and 1 mg/kg, iv; type: ADME, organism-based, Canis lupus familiaris; settings: in vivo
[22] = Half life in Beagle dog at 3 mg/kg, po and 1 mg/kg, iv; type: ADME, organism-based, Canis lupus familiaris; settings: in vivo
[23] = Volume of distribution at steady state in Beagle dog at 3 mg/kg, po and 1 mg/kg, iv; type: ADME, organism-based, Canis lupus familiaris; settings: in vivo, read-out: Vdss
[24] = Oral bioavailability in cynomolgus monkey at 3 mg/kg; type: ADME, organism-based, Macaca fascicularis; settings: in vivo
[25] = AUC in cynomolgus monkey at 3 mg/kg, po; type: ADME, organism-based, Macaca fascicularis; set-up: dose 3 mg/kg, route oral; settings: plasma
[26] = Clearance in cynomolgus monkey at 3 mg/kg, po and 1 mg/kg, iv; type: ADME, organism-based, Macaca fascicularis; settings: in vivo
[27] = Half life in cynomolgus monkey at 3 mg/kg, po and 1 mg/kg, iv; type: ADME, organism-based, Macaca fascicularis; settings: in vivo
[28] = Volume of distribution at steady state in cynomolgus monkey at 3 mg/kg, po and 1 mg/kg, iv; type: ADME, organism-based, Macaca fascicularis; settings: in vivo, read-out: Vdss
Liver microsomes [29] = test: Covalent binding in human liver microsomes assessed per mg of protein at 10 uM after 60 mins in presence of NADPH; type: ADME, Microsome; settings: 1 h
Procedure, shortened: (§3)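 Test compound at 10 μM was incubated for 60 min (n = 3) with human liver microsomes at 1 mg protein/mL, with or without 1 mM NADPH. Covalent binding reported as pmole eq/mg at 1 h.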

Liver microsomes [30] = test: Covalent binding in human liver microsomes assessed per mg of protein at 10 uM after 60 mins in absence of NADPH; type: ADME, Microsome; settings: 1 h; procedure, shortened: as §3
Rattus norvegicus [31] = test: Antihypertensive activity in double transgenic rat model assessed as reduction of blood pressure at 10 mg/kg, po; type: functional
Rattus norvegicus [32] = test: Antihypertensive activity in double transgenic rat model assessed as duration in reduction of blood pressure at 10 mg/kg, po; type: functional
Cytochrome P450 3A4 [33] = target: T3, Cytochrome P450 3A4 (Homo sapiens, UniProt P08684); test: Reversible inhibition of CYP3A4 assessed as conversion of testosterone to 6-beta-hydroxytestosterone; type: ADME
T3 sequence (P08684 whole entry): as the sequence (P08684 whole entry) above

Cytochrome P450 3A4 [34] = target: T3, Cytochrome P450 3A4; test: Time dependent inhibition of CYP3A4 assessed as conversion of testosterone to 6-beta-hydroxytestosterone preincubated for 30 mins; type: ADME
Procedure, shortened: (§4)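 Time-dependent CYP3A4 inhibition (testosterone to 6-β-hydroxytestosterone).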

Cytochrome P450 3A4 [35] = target: T3, Cytochrome P450 3A4; test: Time dependent inhibition of CYP3A4 assessed as conversion of testosterone to 6-beta-hydroxytestosterone; type: ADME; procedure, shortened: as §4
[36] = Clearance in Sprague-Dawley rat at 20 mg/kg, po and 5 mg/kg, iv; settings: in vivo
[37] = Half life in Sprague-Dawley rat at 20 mg/kg, po and 5 mg/kg, iv; settings: in vivo
[38] = Volume of distribution at steady state in Sprague-Dawley rat at 20 mg/kg, po and 5 mg/kg, iv; settings: in vivo, read-out: Vdss

bioavailability [1]: 8%
IC50 (Renin [2]): 0.32 nM
IC50 (Renin [3]): 0.87 nM
activity % at 10 µM (CYP3A4 [5]): 41%
inhibition at 10 µM (CYP3A4 [6]): 0%
Compound: COCCCn1cc(CN(C(=O)[C@H]2CNCC[C@@H]2c2ccn(C)c(=O)c2)C2CC2)c2c(F)cccc21
Ki [4]: > 29000 nM

bioavailability [1]: 7%
IC50 (Renin [2]): 0.6 nM
IC50 (Renin [3]): 1 nM
inhibition at 10 µM (CYP3A4 [6]): 15%
Compound: COCCCc1cc(C)c(C)c(CN(C(=O)[C@H]2CNCC[C@@H]2c2ccn(C)c(=O)c2)C2CC2)c1

bioavailability [1]: 2%
IC50 (Renin [2]): 0.8 nM
IC50 (Renin [3]): 2.2 nM
activity % at 10 µM (CYP3A4 [5]): 85%
inhibition at 10 µM (CYP3A4 [6]): 16%
Compound: COCCCc1cc(CN(C(=O)[C@H]2CNCC[C@@H]2c2ccn(C)c(=O)c2)C2CC2)c2ncccc2c1
Ki [4]: 27000 nM

bioavailability [1]: 8%
concentration at 1.5 h [12]: 25 µM
concentration at 0.5 h [15]: 12.7 µM
IC50 (Renin [2]): 2.3 nM
IC50 (Renin [3]): 5.2 nM
inhibition at 10 µM (CYP3A4 [6]): 45%
Compound: COCCCn1cc(CN(C(=O)[C@H]2CNCC[C@@H]2c2ccn(C)c(=O)c2)C2CC2)c2ccccc21
IC50 [7]: > 30000 nM
IC50 [8]: > 30000 nM
Activity (Canis familiaris [9]): 6%
Activity (Canis familiaris [10]): 14%
Activity (Canis familiaris [11]): 12%
Activity (Rattus norvegicus [13]): 23%
Activity (Rattus norvegicus [14]): 30%

bioavailability [16]: 0%
IC50 (Renin [2]): 0.24 nM
IC50 (Renin [3]): 0.53 nM
activity % at 10 µM (CYP3A4 [5]): 44%
inhibition at 10 µM (CYP3A4 [6]): 29%
Compound: Cn1ccc([C@H]2CCNC[C@@H]2C(=O)N(Cc2cn(Cc3ccncc3)c3cccc(F)c23)C2CC2)cc1=O
Ki [4]: 15000 nM

concentration at 1.5 h [12]: 15 µM
concentration at 0.5 h [15]: 7.4 µM
IC50 (Renin [2]): 0.3 nM
IC50 (Renin [3]): 1.3 nM
activity % at 10 µM (CYP3A4 [5]): 53%
inhibition at 10 µM (CYP3A4 [6]): 16%
bioavailability [17]: 24%
Compound: COCCCc1cc(Cl)c(Cl)c(CN(C(=O)[C@H]2CNCC[C@@H]2c2ccn(C)c(=O)c2)C2CC2)c1
Activity (Canis familiaris [9]): 10%
Activity (Canis familiaris [10]): 50%
Activity (Canis familiaris [11]): 33%
Activity (Rattus norvegicus [13]): 35%
Activity (Rattus norvegicus [14]): 54%
Ki [4]: 4800 nM

bioavailability [1]: 22%
IC50 (Renin [2]): 0.12 nM
IC50 (Renin [3]): 0.64 nM
activity % at 10 µM (CYP3A4 [5]): 48%
inhibition at 10 µM (CYP3A4 [6]): 19%
Compound: COCCCn1cc(CN(C(=O)[C@H]2CNCC[C@@H]2c2ccn(C)c(=O)c2)C2CC2)c2c(Cl)cccc21
Ki [4]: 23000 nM

concentration at 1.5 h [12]: 9.3 µM
concentration at 0.5 h [15]: 7.9 µM
AUC [18]: 4.2 µM·h
bioavailability [19]: 36%
AUC [20]: 2.1 µM·h
clearance [21]: 16 mL/min/kg
half-life [22]: 13.7 h
Vd [23]: 4.5 L/kg
bioavailability [24]: 14%
AUC [25]: 0.9 µM·h
clearance [26]: 14 mL/min/kg
half-life [27]: 7.8 h
Vd [28]: 4.8 L/kg
Activity (Liver microsomes [29]): 34.5 pmolequiv
Activity (Liver microsomes [30]): 8.3 pmolequiv
IC50 (Cytochrome P450 3A4 [33]): 6500 nM
IC50 (Cytochrome P450 3A4 [34]): 16000 nM
IC50 (Cytochrome P450 3A4 [35]): 20000 nM
IC50 (Renin [2]): 1 nM
IC50 (Renin [3]): 2.4 nM
activity % at 10 µM (CYP3A4 [5]): 22%
inhibition at 10 µM (CYP3A4 [6]): 0%
bioavailability [17]: 30%
clearance [36]: 67 mL/min/kg
half-life [37]: 5.2 h
Vd [38]: 17 L/kg
Compound: COCCCc1cc(CN(C(=O)[C@H]2CNCC[C@@H]2c2ccn(C)c(=O)c2)C2CC2)cc(Br)c1C
Activity (Canis familiaris [9]): 0%
Activity (Canis familiaris [10]): 5%
Activity (Canis familiaris [11]): 4%
Activity (Rattus norvegicus [13]): 16%
Activity (Rattus norvegicus [14]): 14%
Activity (Rattus norvegicus [31]): 35 mmHg
Time (Rattus norvegicus [32]): 24 h
Ki [4]: 18000 nM

bioavailability [1]: 30%
IC50 (Renin [2]): 0.06 nM
IC50 (Renin [3]): 0.63 nM
activity % at 10 µM (CYP3A4 [5]): 18%
inhibition at 10 µM (CYP3A4 [6]): 39%
Compound: Cn1ccc([C@H]2CCNC[C@@H]2C(=O)N(Cc2cn(Cc3cccc(F)c3)c3cccc(F)c23)C2CC2)cc1=O
Ki [4]: 1200 nM

bioavailability [16]: 3%
IC50 (Renin [2]): 0.07 nM
IC50 (Renin [3]): 0.57 nM
activity % at 10 µM (CYP3A4 [5]): 63%
inhibition at 10 µM (CYP3A4 [6]): 48%
Compound: COCCCn1cc(CN(C(=O)[C@H]2CNCC[C@@H]2c2ccn(C)c(=O)c2)C2CC2)c2c(Br)cccc21
Ki [4]: 11000 nM
